In the library only some 3.8% were active in any assay of this set; here they are far more common.
KCNK3 inh: human KCNK3 channel inhibition, primary screen; O14649; CHO-KCNK3 thallium flux, FluxOR fluorescence; active compounds read low; B-score at 10 µM; 340,000 tested, 0.84% active;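 active = B-score under library mean minus 4 SD, starting fluorescence ratio at most library mean plus 5 SD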;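 also: more negative B-score means stronger inhibition of thallium flux through KCNK3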
KCNK9 inh: blocks the human KCNK9 two-pore domain potassium channel; Q9NPC2; HEK293 KCNK9, FluxOR thallium flux fluorescence; active compounds read low; B-score at 10 µM; 310,000 tested, 1.2% active; AID 488922;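 active = ratio B-score over 3 SD below the library mean, with starting fluorescence within 5 SD of its mean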;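 also: negative B-score means less thallium flux so channel inhibition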
Kir21 inh: inhibitors of mouse Kir2.1 inward-rectifier potassium channel; HEK293-Kir2.1, FluxOR thallium flux fluorescence; active compounds read low; B-score at 10 µM; 310,000 tested, 0.85% active;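 active = fluorescence ratio B-score at or below minus 3 SD of library scores, with starting-brightness B-score within 2 SD, cut at about -4.2 in these data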;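 also: channel flux triggered by added potassium and thallium sulfate stimulus; B-score of peak minus minimum fluorescence over baseline after thallium stimulus; more negative B-score means stronger Kir2.1 block with less thallium influx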
hERG rescue: shields human hERG channel from block by proarrhythmic agents. activation (rescue from dofetilide block), less the hit threshold, % at 10 µM. CHO-hERG, FluxOR thallium flux, dofetilide IC70 present. 310,000 tested, 0.51% active. Q12809;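 active = activation above the mean of controls blocked by dofetilide plus 5 SD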;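 also: thallium influx through hERG after potassium depolarization seen as dye fluorescence rise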
KCNQ1 inh: human KCNQ1 channel inhibition; CHO-K1 KCNQ1, FluxOR thallium flux fluorescence; active compounds read high; 310,000 tested, 1.3% active; B-score at 10 µM;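 active = compounds whose thallium flux B-score, printed positive for inhibition, exceeds three library SD while starting fluorescence stays within three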;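 also: channel opened by potassium depolarization with thallium stimulus after 20 min compound exposure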
KCNQ1 pot: potentiators or activators of human KCNQ1 potassium channel | P51787 | B-score at 10 µM | CHO-K1 KCNQ1, thallium flux FluxOR fluorescence; active compounds read high | 310,000 tested, 0.35% active;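 active = fluorescence ratio B-score, a plate-corrected score, at least three library SD, with initial intensity B-score within 5 SD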
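Assay system: CHO-K1 cells stably expressing KCNQ1; Medium: assay buffer with matched DMSO; Also added: K+/Tl+ depolarizing stimulus; Dosing: single dose; Timing: dye 90 min, compound 20 min, room temperature; Measured by: kinetic FluxOR thallium fluorescence, 10-s 1-Hz baseline, 110-s post-stimulus read; Read-out: peak-minus-minimum fluorescence over initial fluorescence, negative-control normalized, B-scored.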
An asterisk follows results filed as active; i = inactive; . = no result shown.

SMILES	KCNK3 inh	KCNK9 inh	Kir21 inh	hERG rescue	KCNQ1 inh	KCNQ1 pot
CCCCOc1ccc(CSC(=N)N)cc1Cl	i	i	-12*	-20	i	i
Cc1cc(=O)n2cn[nH]c2n1	i	.	.	.	.	.
CN(Cc1ccccc1)C(=O)COc1ccccc1Cl	i	i	-0.08	-4	i	i
Nc1cc(C(=O)OCC(=O)NNC(=O)c2ccccc2)ccc1Cl	i	i	1.8	-6	i	i
Cn1c(=O)c(Nc2ccc(Cl)cc2)c2c3c(cccc31)C(=O)c1ccccc1-2	.	i	-7.1	-8	9*	i
Cc1ccsc1C(=O)Nc1cccc(-n2cnnn2)c1	i	i	-0.65	-9	i	i
N#Cc1c(NC(=O)COC(=O)C2CC3C=CC2C3)oc(-c2ccccc2)c1-c1ccccc1 (configuration not stated)	i	i	-0.35	-18	10*	i
CCCN(CC(=O)Nc1ccccc1C)CC(=O)Nc1ccc(Br)cc1F	i	i	0.02	-2	i	i
COc1ccc(N(C)C(=O)c2ccc3c(Cl)c4c(nc3c2)CCCC4)c(OC)c1	i	i	1	-14	i	i
COc1ccc(C2CC(c3ccccc3)=NN2c2ccc(/C=N/NC(=O)c3ccncc3)cc2)cc1 (configuration not stated)	i	i	-0.57	-4	6*	i
COc1cccc(CC2(CO)CCCN(Cc3cc4ccccc4[nH]3)C2)c1 (configuration not stated)	i	i	-4.2*	-13	i	i
CC(Cc1ccc(O)c(O)c1)C(C)Cc1ccc(O)c(O)c1 (configuration not stated)	.	i	-11*	-36	i	i
CCSc1nc(C2CC2)cc(-c2cccs2)c1C#N	i	-6.8*	-0.29	-7	i	i
CC1(C)Cc2c(ccc3ccccc23)C(=O)N1	i	i	0.88	-15	i	i
Cc1cc(C)n2nc(C(=O)OCC(=O)N(C)C3CCS(=O)(=O)C3)nc2n1 (configuration not stated)	i	.	.	.	.	.
c1ccc(N2CCN(c3nc(-c4cccs4)nc4ccccc34)CC2)cc1	i	-14*	-0.23	-17	i	i
C(#Cc1ccccc1)CN1CCCCC1	i	i	0.46	-6	i	i
CC(OC(=O)/C(C#N)=C/c1ccc(N(C)C)cc1)C(=O)N(C)c1ccccc1 (configuration not stated)	i	i	-2.2	-16	8*	i
CCCCn1c2c(c(=N)c3c1CCC3)CCC2	i	.	.	.	.	.
O=[N+]([O-])c1cccc(N(CC2CO2)S(=O)(=O)c2ccccc2)c1 (configuration not stated)	i	i	-4.7*	-3	i	i
CC1(c2ccccc2)NC(=O)N(CC(=O)Nc2ccc(S(=O)(=O)NC3=NCCCCC3)cc2)C1=O (configuration not stated)	i	.	.	.	.	.
CN(C(=O)CSc1nnc(-c2ccc(F)cc2)c2ccccc12)C1CCS(=O)(=O)C1 (configuration not stated)	i	i	1	-2	i	i
Cc1ccc(S(=O)(=O)Nc2ccc3c(c2)C(=O)N([C@H](C)CO)C[C@H](C)[C@@H](CN(C)Cc2ccccc2)O3)cc1	-10*	.	.	.	.	.
Cc1ccccc1S(=O)(=O)c1c(C)cc(C)n(C(C)C)c1=O	i	i	-4.4*	-7	i	i
CC1CCN(C(=S)NC(=O)c2ccccc2)CC1	i	i	0.29	-6	i	i
SMILES	KCNK3 inh	KCNK9 inh	Kir21 inh	hERG rescue	KCNQ1 inh	KCNQ1 pot
COc1ccc(C2/C(=C(/O)c3ccc4c(c3)CC(C)O4)C(=O)C(=O)N2CCCN2CCOCC2)cc1 (configuration not stated)	i	i	0.14	-3	i	i
COc1ccccc1NC(=O)CSc1nccc(-c2ccco2)n1	i	.	.	.	.	.
O=C(Nc1ccccc1Sc1ccccc1)C1CCCO1 (configuration not stated)	i	i	-4.8*	-5	i	i
Cc1ccc(C)c(OCC(=O)N/N=C/c2c(C)nn(-c3ccccc3)c2Cl)c1C	i	i	-4.4*	-10	i	i
O=C(CNC(=O)c1ccc(Cl)c([N+](=O)[O-])c1)OCN1C(=O)c2ccccc2C1=O	i	i	-1.2	-14	i	i
COc1ccc(C(=Cc2cc(OC)c(OC)cc2[N+](=O)[O-])C(=O)O)cc1	i	.	.	.	.	.
O=Cc1ccnc(-c2ccc(OC(=O)c3ccco3)cc2)n1	i	i	-5.4*	-18	i	i
COc1ccccc1Nc1nc(N)nc(CSC(=S)N2CCCCC2)n1	i	i	1.8	-7	i	i
CCOC(=O)c1cc2c(=O)n3ccccc3nc2n(CCCOC)c1=NC(=O)c1ccncc1	i	i	-1.6	-25	i	15*
CCOc1ccc(C(=O)NCC(=O)NCC(c2ccco2)N2CCCCC2)cc1 (configuration not stated)	i	.	.	.	.	.
CC(=O)Nc1cc(-c2nn3c(C)nnc3s2)ccc1C	i	i	-0.23	-9	i	i
COc1ccc(CNC2c3ccccc3-c3ccccc32)cc1OC	i	i	-4.4*	-6	i	i
Cc1ccc(S(=O)(=O)Nc2cc(C)c(O)cc2C)cc1	i	i	-4.9*	-7	i	i
COc1ccc(S(=O)(=O)Nc2cc3c(C(C)=O)c(C)oc3c3ccccc23)cc1	i	-7.3*	0.93	-11	i	i
CCCCC(=O)OCc1c(-c2ccccc2)ncc2ccccc12	i	.	.	.	.	.
CC12CCC3c4cc(CN5CCOCC5)c(O)cc4CCC3C1CCC2=O (configuration not stated)	i	.	.	.	.	.
Cc1onc(-c2c(Cl)cccc2Cl)c1C(=O)n1nnc2ccccc21	.	i	-0.22	4.8*	i	i
Cc1ccc(S(=O)(=O)N2CCOCC2)cc1C(=O)O	i	i	-0.06	-7	i	i
O=C(COC(=O)c1ccco1)Nc1nc2ccccc2s1	i	i	0.03	7.3*	i	i
COc1ccc(NC(=O)c2ccc(-c3ccc(C)c4ccccc34)o2)cc1	i	i	0.9	-8	i	i
O=[N+]([O-])c1ccc2nc(-c3ccc(Cl)cc3)n(OCc3ccccc3)c2c1	i	i	0.19	-4	6*	i
Cc1cc(C)n(-c2nnc(C)n2/N=C/c2ccccc2F)n1	i	i	-0.62	-6	i	i
CC(=O)c1c(C(C)=O)c(C)n(-c2cccc([N+](=O)[O-])c2)c1C	i	i	-1.1	-2	i	i

From PubChem
